Data as given in ChEMBL document CHEMBL1147345, “Appenolides A-C: three new antifungal furanones from the coprophilous fungus Podospora appendiculata” (1993).
Active and inactive are the calls of the source. The rule behind the calls is not given here.

How the values were obtained:
Format in all cases: functional
Candida albicans = assay: Antifungal activity against Candida albicans ATCC 14053 at 150 ug/disk by standard disk assay; conditions: read-out: IZ
How it was run: (§1)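 Standard disc assay with 150 µg of compound loaded per disc. Activity is read as the zone of inhibition around the disc, in mm.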

Ascobolus stercorarius = assay: Antifungal activity against Ascobolus furfuraceus NRRL 6460 assessed as reduction in radial growth rate at 50 ug/disk by centerpoint inoculation disk assay
Sordaria fimicola = assay: Antifungal activity against Sordaria fimicola NRRL 6459 assessed as reduction in radial growth rate at 150 ug/disk by centerpoint inoculation disk assay
Bacillus subtilis = assay: Antibacterial activity against Bacillus subtilis ATCC 6051 at 150 ug/disk by standard disk assay; conditions: for zone of inhibition at 150 µg/disc: read-out: IZ; how it was run: as §1

SMILES | zone of inhibition at 150 µg/disc (Candida albicans) | Activity (Ascobolus stercorarius) | Activity (Sordaria fimicola) | zone of inhibition at 150 µg/disc (Bacillus subtilis) | Activity (Bacillus subtilis)
CCC(O)CCCC/C=C/C1=C(C)C(=O)OC1 (configuration not stated) [APPENOLIDE C] | 12 mm | Active | Active | 8 mm | 
CC1=C(/C=C/CCCCCC(C)O)COC1=O (configuration not stated) [APPENOLIDE B] | 12 mm | Active | Active | 8 mm | 
CC(=O)CCCCC/C=C/C1=C(C)C(=O)OC1 [APPENOLIDE A] | 12 mm | 26% | 54% |  | inactive
